Experimental data published in ChEMBL document CHEMBL3227977, “L-Chlorozotocin” (J Med Chem, 1979).

Key:
L1210 [1] = experiment: Antineoplastic activity against mouse L1210 cells allografted in CDF1 mouse assessed as dose causing 50% 60-day host survival at 24 mg/kg, ip administered on day 1 post-tumor cell implantation; assay type: functional; conditions: route intraperitoneal
Procedure, shortened: (§1)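 Male CDF1 mice were inoculated ip with 10⁵ L1210 cells. Drug in physiological saline was given ip as a single dose on day 1 postimplant, at the maximum non-toxic dose relative to the concurrent LD10. There were 10 mice per test group and 30 in the control group, followed for 60 days. Median day of death counted dying mice only. Increase in life span excluded survivors.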

L1210 [2] = experiment: Antineoplastic activity against mouse L1210 cells allografted in CDF1 mouse assessed as increase in host life span at 24 mg/kg, ip administered on day 1 post-tumor cell implantation; assay type: functional; conditions: route intraperitoneal; procedure, shortened: as §1
L1210 [3] = experiment: Antineoplastic activity against mouse L1210 cells allografted in CDF1 mouse assessed as tumor growth inhibition at 24 mg/kg, ip administered on day 1 post-tumor cell implantation; assay type: functional; conditions: route intraperitoneal
L1210 [4] = experiment: Antineoplastic activity against mouse L1210 cells allografted in CDF1 mouse assessed as median day of death at 24 mg/kg, ip administered on day 1 post-tumor cell implantation (reference value: 8 days); assay type: functional; conditions: route intraperitoneal; procedure, shortened: as §1
[5] = Therapeutic index, ratio of ED50 for antineoplastic activity against mouse L1210 cells allografted in CDF1 mouse to LD10 for CDF1 mouse; conditions: read-out: TI
Procedure, shortened: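 The therapeutic index is the fraction of the single-dose LD10 that gave 50% 60-day survival: ED50 divided by LD10. ED50 came from log-dose probit-survival plots in L1210-bearing male CDF1 mice (10⁵ cells ip, single ip dose in saline on day 1). LD10 came from concurrent toxicity controls.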

Mus musculus = experiment: Toxicity in ip dosed CDF1 mouse; assay type: organism-based; conditions: in vivo
Procedure, shortened: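 Single-dose LD10 was found in concurrent toxicity controls using normal (non-tumor-bearing) mice, run alongside the L1210 survival experiment, with drug in physiological saline given ip.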

SMILES	ED50 (L1210 [1]) [mg/kg]	Activity (L1210 [2]) [%]	LCK (L1210 [3])	Time (L1210 [4]) [days]	selectivity ratio [5]	LD10 (Mus musculus) [mg/kg]
O=NN(CCCl)C(=O)N[C@@H]1C(O)O[C@@H](CO)[C@H](O)[C@H]1O (some centres not stated)	21	87	>=6	15	0.64	33
O=NN(CCCl)C(=O)N[C@H]1C(O)O[C@H](CO)[C@@H](O)[C@@H]1O (some centres not stated) [CHLOROZOTOCIN]	21	62	>=6	13	0.7	30
